Laboratory results taken from ChEMBL document CHEMBL3352743, “Chemically accessible hsp90 inhibitor that does not induce a heat shock response” (ACS Med Chem Lett, 2014).
Values after ≈ are worked out from the molar mass of the structure shown. Active and inactive are the calls of the source. The calls are words filed in the database; no cut-off is given here.

Tests used:
[1] = biological target: Heat shock protein HSP 90-beta (Homo sapiens) (UniProt P08238); assay: Binding affinity to HSP90 in human HCT116 cells by coomassie blue staining and Western blotting based pull down assay; type: cell-based; settings: HCT-116
Procedure, shortened: (§1)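 Biotin-tagged analogue (0.1 mg) incubated in HCT-116 or MiaPaCa-2 cell lysate, then recovered on NeutrAvidin beads. Bound proteins eluted in sample buffer, visualized by Coomassie stain or Western blot, and identified by nano-LC/MS/MS. Image representative of 3 independent assays.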

[2] = biological target: Heat shock protein HSP 90-beta (Homo sapiens) (UniProt P08238); assay: Binding affinity to HSP90 in human MIAPaCa2 cells by coomassie blue staining and Western blotting based pull down assay; type: cell-based; settings: MIA PaCa-2; procedure, shortened: as §1
[3] = Cytotoxicity against human MIAPaCa2 cells after 72 hrs by CCK8 assay; type: functional, cell-based; settings: MIA PaCa-2, 72 h
[4] = Cytotoxicity against human HCT116 cells after 72 hrs by CCK8 assay; type: functional, cell-based; settings: HCT-116, 72 h
[5] = Solubility in 80% EtOH/20% water; type: physicochemical; settings: 80% EtOH/20% water; read-out: solubility

Heat shock protein HSP 90-beta (Homo sapiens), sequence (P08238 whole entry): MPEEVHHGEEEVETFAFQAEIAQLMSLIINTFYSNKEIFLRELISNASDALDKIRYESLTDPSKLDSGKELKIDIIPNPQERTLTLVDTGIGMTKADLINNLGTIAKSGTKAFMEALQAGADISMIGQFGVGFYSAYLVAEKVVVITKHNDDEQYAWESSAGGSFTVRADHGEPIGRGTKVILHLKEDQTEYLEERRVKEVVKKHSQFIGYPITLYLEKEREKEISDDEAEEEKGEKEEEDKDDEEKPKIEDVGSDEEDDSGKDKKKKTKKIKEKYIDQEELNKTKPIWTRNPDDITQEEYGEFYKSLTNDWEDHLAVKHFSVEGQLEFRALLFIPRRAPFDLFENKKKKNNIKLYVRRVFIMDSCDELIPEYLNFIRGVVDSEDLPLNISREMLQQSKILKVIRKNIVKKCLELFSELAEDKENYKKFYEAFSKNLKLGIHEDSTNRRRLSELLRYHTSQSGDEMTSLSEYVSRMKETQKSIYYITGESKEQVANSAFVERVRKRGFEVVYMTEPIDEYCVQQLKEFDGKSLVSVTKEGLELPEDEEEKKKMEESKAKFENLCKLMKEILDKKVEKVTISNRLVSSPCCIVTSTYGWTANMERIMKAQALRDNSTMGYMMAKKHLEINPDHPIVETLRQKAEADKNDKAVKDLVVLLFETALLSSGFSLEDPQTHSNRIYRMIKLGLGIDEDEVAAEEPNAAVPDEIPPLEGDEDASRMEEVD

CC(C)C[C@H]1NC(=O)[C@@H](Cc2cscn2)NC(=O)[C@@H](C(c2ccccc2)c2ccccc2)NC(=O)[C@H](CCCCNC(=O)CCOCCOCCOCCOCCNC(=O)CCCC[C@@H]2SC[C@@H]3NC(=O)N[C@@H]32)NC(=O)[C@H](C(C)C)N(C)C1=O
Activity [1]: Active
Activity [2]: Active

CC(C)C[C@@H]1NC(=O)[C@H](C(C)C)N(C)C(=O)[C@@H](CC(C)C)NC(=O)[C@@H](Cc2ccccn2)NC(=O)[C@@H](C(c2ccccc2)c2ccccc2)NC1=O
IC50 [3]: 23.6 µM
IC50 [4]: 18.1 µM

CC(C)C[C@@H]1NC(=O)[C@H](C(C)C)N(C)C(=O)[C@@H](CC(C)C)NC(=O)[C@@H](Cc2ccccc2)NC(=O)[C@@H](C(c2ccccc2)c2ccccc2)NC1=O
IC50 [3]: 12.8 µM
IC50 [4]: 7.6 µM
solubility [5]: 2.1 mg/mL (≈ 2960 µM)

CC(C)C[C@@H]1NC(=O)[C@H](C(C)C)N(C)C(=O)[C@@H](CC(C)C)NC(=O)[C@@H](Cc2cccnc2)NC(=O)[C@@H](C(c2ccccc2)c2ccccc2)NC1=O
IC50 [3]: 23 µM
IC50 [4]: 20.8 µM

COc1ccc(C[C@H]2NC(=O)[C@@H](C(c3ccccc3)c3ccccc3)NC(=O)[C@H](CC(C)C)NC(=O)[C@H](C(C)C)N(C)C(=O)[C@@H](CC(C)C)NC2=O)cc1
IC50 [3]: 4.4 µM
IC50 [4]: 5.1 µM
solubility [5]: 1.5 mg/mL (≈ 2030 µM)
